From ChEMBL document CHEMBL4402549, “Benzothiazole-Based LRRK2 Inhibitors as Wnt Enhancers and Promoters of Oligodendrocytic Fate” (J Med Chem, 2020)
Active and inactive are the calls of the source. No cut-off for these calls is given here.

Tests used:
[1] = biological target: T1, Leucine-rich repeat serine/threonine-protein kinase 2 (Homo sapiens, UniProt Q5S007); assay: Inhibition of wild type human GST-tagged LRRK2 (970 to 2527 residues) expressed in baculovirus expression system assessed as reduction in ADP formation at 10 uM using LRRKtide as substrate measured after 1 hr in presence of ATP by Adapta assay relative to control
Procedure, shortened: (§1)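 Fluorescence immunoassay detecting ADP formed by the kinase reaction. Each compound screened at a single fixed concentration of 10 µM and reported as percent inhibition.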

[2] = biological target: T1, Leucine-rich repeat serine/threonine-protein kinase 2; assay: Inhibition of LRRK2 in human iPSC derived neuronal progenitor cells stably expressing TCF/LEF luciferase reporter gene assessed as increase in AXIN2 mRNA expression in absence of Wnt3a by TaqMan probe based RT-PCR analysis
[3] = Induction of neurogenesis in C57/BL6 mouse neural stem cells derived neurospheres isolated from adult ventricular-subventricular zone assessed as increase in total area of neurosphere at 1 to 5 uM measured after 4 days in presence of FGF or EGF by bright field microscopy analysis relative to control; assay type: functional
Procedure, shortened: (§2)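 Primary neurospheres from adult mouse V-SVZ neural stem and progenitor cells, cultured 4 days with FGF and EGF and compound at 1 or 5 µM; DMSO vehicle control, PF06447475 as reference LRRK2 inhibitor. Proliferation read as total neurosphere area per bright-field field by ImageJ macro, expressed relative to DMSO (=100); 6 fields per triplicate, three independent experiments, mean ± SEM.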

[4] = system: Leucine-rich repeat serine/threonine-protein kinase 2 (Homo sapiens), Q5S007 [G2019S]; assay: Inhibition of human GST-tagged LRRK2 G2019S mutant (970 to 2527 residues) expressed in baculovirus expression system assessed as reduction in ADP formation at 10 uM using LRRKtide as substrate measured after 1 hr in presence of ATP by Adapta assay relative to control; procedure, shortened: as §1
[5] = biological target: T1, Leucine-rich repeat serine/threonine-protein kinase 2; assay: (§3) Inhibition of LRRK2 in human iPSC derived neuronal progenitor cells stably expressing TCF/LEF luciferase reporter gene assessed as modulation of Wnt/beta-catenin signaling pathway by measuring TCF/LEF dependent beta-catenin mediated transcriptional activity at 1 uM measured after 24 hrs in presence of Wnt3a by Steady-Glo luciferase assay relative to control
Procedure, shortened: (§4)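 TCF/LEF luciferase reporter assay in human cells stimulated with Wnt3a supplied as Wnt3a-expressing cell conditioned medium; compounds at fixed 1 or 10 µM. Reporter activity expressed as fold increase over DMSO vehicle.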

[6] = biological target: T1, Leucine-rich repeat serine/threonine-protein kinase 2; assay: Inhibition of LRRK2 in human iPSC derived neuronal progenitor cells stably expressing TCF/LEF luciferase reporter gene assessed as increase in AXIN2 mRNA expression in presence of Wnt3a by TaqMan probe based RT-PCR analysis
Mus musculus [7] = species: Mus musculus; assay: Induction of neurogenesis in C57/BL6 mouse neural stem cells derived neurospheres isolated from adult ventricular-subventricular zone assessed as increase in neurosphere size at 1 to 5 uM measured after 4 days in presence of FGF or EGF by bright field microscopy analysis; assay type: functional; procedure, shortened: as §2
[8] = biological target: T1, Leucine-rich repeat serine/threonine-protein kinase 2; assay: as §3, with “activity” for “activity at 1 uM”
Procedure, shortened: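 TCF/LEF luciferase reporter activity measured with Wnt3a supplied as conditioned medium from Wnt3a-expressing cells. Compounds screened at 1 and 10 µM. For dose curves, serial dilutions spanned 0.01–20.00 µM, with each concentration repeated eight times. Values are fold increase over DMSO vehicle (average ± SD for the curves).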

[9] = biological target: Leucine-rich repeat serine/threonine-protein kinase 2 (Mus musculus) (UniProt Q5S006); assay: Inhibition of LRRK2 in C57/BL6 mouse neural stem cells derived neurospheres isolated from adult ventricular-subventricular zone assessed as reduction in Rab10 phosphorylation at 10 uM using Rab10 as substrate measured after 7 days in presence of mitogens by Western blot analysis
Procedure, shortened: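 Neurosphere cultures from adult mouse SVZ (2 male mice) grown 7 days with mitogens, treated with compound at 10 µM or DMSO. Cell pellets immunoblotted with monoclonal anti-phospho-Rab10 (T73); p-Rab10 quantified over three experiments, mean ± SEM.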

Mus musculus [10] = species: Mus musculus; assay: Induction of neurogenesis in C57/BL6 mouse neuronal progenitor cells derived neurospheres isolated from adult ventricular-subventricular zone assessed as increase in neurosphere size at 1 to 5 uM measured after 4 days in presence of FGF or EGF by bright field microscopy analysis; assay type: functional; procedure, shortened: as §2
[11] = biological target: Leucine-rich repeat serine/threonine-protein kinase 2 (Homo sapiens, UniProt Q5S007, G2019S); assay: Inhibition of human GST-tagged LRRK2 G2019S mutant (970 to 2527 residues) expressed in baculovirus expression system assessed as reduction in ADP formation using LRRKtide as substrate measured after 1 hr in presence of ATP by Adapta assay
Procedure, shortened: (§5)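 Fluorescence immunoassay detecting ADP formed in the kinase reaction. Dose-response run at ten concentrations per compound in two independent experiments. IC50 given ± standard deviation.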

[12] = biological target: T1, Leucine-rich repeat serine/threonine-protein kinase 2; assay: as §3, with “10” for “1”; procedure, shortened: as §4
[13] = biological target: T1, Leucine-rich repeat serine/threonine-protein kinase 2; assay: Inhibition of wild-type human partial length LRRK2 (H970 to E2527 residues) expressed in mammalian expression system at 10 uM by Kinomescan method relative to control
[14] = biological target: Leucine-rich repeat serine/threonine-protein kinase 2 (Mus musculus) (UniProt Q5S006); assay: Inhibition of LRRK2 in C57/BL6 mouse neural stem cells derived neurospheres isolated from adult ventricular-subventricular zone assessed as increase in neurosphere proliferation at 1 uM measured after 4 days presence of FGF or EGF by bright field microscopy analysis
[15] = biological target: Leucine-rich repeat serine/threonine-protein kinase 2 (Mus musculus) (UniProt Q5S006); assay: Inhibition of LRRK2 in C57/BL6 mouse neural stem cells derived neurospheres isolated from adult ventricular-subventricular zone assessed as differentiation of neurospheres forming CNPase positive oligodendrocytes at 1 uM treated for 6 days and measured on day 7 by bisbenzimide staining based confocal microscopy
Procedure, shortened: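 Dissociated adult V-SVZ neurosphere cells plated on poly-ornithine/fibronectin and cultured 6 days without mitogens with compound at 1 µM, PF-475 reference, DMSO control; fixed day 7. Immunostained for CNPase (oligodendrocytes), β3-tubulin, GFAP, bisbenzimide nuclei; confocal counts of positive cells as % of total; 4 fields per triplicate, two independent experiments, mean ± SEM.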

[16] = biological target: T1, Leucine-rich repeat serine/threonine-protein kinase 2; assay: Inhibition of wild type human GST-tagged LRRK2 (970 to 2527 residues) expressed in baculovirus expression system assessed as reduction in ADP formation using LRRKtide as substrate measured after 1 hr in presence of ATP by Adapta assay; procedure, shortened: as §5
[17] = Permeability of compound in PBS/EtOH buffer (7:3) at 100 ul and pH 7.4 after 2 hrs and 30 mins by UV plate reader based PAMPA-BBB assay; assay type: ADME; conditions: read-out: permeability
Procedure, shortened: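 PAMPA-BBB using porcine brain lipid membrane; in vitro permeability (Pe) determined alongside ten commercial drugs whose reported Pe values validated the assay; compounds classed CNS+ from Pe.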

Chain of Leucine-rich repeat serine/threonine-protein kinase 2 (Homo sapiens, UniProt Q5S007, G2019S) (Q5S007 whole entry G2019S, the tested form may be a part): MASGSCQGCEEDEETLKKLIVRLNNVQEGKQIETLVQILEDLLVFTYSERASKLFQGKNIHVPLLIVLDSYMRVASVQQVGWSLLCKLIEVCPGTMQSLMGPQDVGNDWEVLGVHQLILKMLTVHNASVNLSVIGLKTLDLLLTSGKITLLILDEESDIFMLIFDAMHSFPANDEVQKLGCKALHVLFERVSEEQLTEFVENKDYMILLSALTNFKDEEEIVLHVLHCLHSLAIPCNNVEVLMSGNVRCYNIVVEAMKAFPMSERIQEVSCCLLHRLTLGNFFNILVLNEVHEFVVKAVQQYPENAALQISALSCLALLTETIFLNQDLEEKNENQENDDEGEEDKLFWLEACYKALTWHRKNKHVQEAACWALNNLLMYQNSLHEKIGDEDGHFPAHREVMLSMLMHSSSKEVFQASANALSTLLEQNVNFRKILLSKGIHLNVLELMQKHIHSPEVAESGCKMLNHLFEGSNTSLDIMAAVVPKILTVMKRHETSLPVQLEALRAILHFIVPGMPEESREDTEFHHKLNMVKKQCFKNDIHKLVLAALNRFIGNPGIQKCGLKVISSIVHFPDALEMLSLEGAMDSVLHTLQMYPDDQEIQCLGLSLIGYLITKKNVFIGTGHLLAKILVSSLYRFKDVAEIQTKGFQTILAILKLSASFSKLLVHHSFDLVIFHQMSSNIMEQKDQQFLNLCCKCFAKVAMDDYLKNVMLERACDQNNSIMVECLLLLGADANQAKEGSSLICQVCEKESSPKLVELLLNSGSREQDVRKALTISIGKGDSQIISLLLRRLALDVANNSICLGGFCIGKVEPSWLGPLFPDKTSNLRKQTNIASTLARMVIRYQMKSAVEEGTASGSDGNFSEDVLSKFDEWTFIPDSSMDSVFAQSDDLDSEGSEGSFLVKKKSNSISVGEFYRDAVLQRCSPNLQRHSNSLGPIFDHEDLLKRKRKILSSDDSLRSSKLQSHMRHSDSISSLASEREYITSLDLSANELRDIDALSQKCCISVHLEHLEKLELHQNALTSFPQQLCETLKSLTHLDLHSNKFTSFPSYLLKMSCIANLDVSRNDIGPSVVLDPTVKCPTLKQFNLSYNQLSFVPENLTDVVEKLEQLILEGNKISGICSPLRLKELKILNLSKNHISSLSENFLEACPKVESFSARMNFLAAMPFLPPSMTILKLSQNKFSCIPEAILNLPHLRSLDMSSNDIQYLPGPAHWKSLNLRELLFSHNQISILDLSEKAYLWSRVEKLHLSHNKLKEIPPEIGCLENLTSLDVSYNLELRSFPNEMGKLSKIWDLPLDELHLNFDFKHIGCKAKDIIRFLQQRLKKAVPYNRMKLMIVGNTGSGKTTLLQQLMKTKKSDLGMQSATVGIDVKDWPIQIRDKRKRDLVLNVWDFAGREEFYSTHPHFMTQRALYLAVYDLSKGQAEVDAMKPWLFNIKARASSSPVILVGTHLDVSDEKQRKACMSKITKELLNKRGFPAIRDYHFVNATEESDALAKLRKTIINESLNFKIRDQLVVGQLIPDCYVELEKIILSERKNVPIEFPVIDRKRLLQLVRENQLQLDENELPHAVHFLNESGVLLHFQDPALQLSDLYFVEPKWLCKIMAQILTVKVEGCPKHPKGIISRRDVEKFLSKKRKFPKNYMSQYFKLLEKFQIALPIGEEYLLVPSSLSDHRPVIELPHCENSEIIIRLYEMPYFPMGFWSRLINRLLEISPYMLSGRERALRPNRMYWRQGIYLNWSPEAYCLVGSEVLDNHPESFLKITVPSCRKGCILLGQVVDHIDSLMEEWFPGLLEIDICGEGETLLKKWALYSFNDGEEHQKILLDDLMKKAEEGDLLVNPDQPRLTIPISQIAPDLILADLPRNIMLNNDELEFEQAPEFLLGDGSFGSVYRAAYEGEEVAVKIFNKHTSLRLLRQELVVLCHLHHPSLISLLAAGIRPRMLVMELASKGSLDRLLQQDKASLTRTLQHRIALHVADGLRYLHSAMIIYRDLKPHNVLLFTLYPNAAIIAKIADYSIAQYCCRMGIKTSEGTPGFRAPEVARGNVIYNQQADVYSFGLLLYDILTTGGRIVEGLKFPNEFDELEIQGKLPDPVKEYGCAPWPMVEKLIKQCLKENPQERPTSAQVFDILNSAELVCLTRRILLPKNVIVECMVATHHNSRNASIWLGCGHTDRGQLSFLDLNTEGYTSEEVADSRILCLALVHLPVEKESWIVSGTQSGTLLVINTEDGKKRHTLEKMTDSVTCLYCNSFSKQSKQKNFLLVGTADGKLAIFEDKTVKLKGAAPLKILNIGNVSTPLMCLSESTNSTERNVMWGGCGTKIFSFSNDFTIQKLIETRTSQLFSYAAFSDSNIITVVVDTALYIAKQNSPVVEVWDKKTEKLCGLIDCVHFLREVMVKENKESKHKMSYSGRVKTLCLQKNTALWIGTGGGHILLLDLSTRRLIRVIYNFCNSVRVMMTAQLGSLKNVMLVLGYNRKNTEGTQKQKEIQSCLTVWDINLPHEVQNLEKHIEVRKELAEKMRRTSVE
Chain of Leucine-rich repeat serine/threonine-protein kinase 2 (Homo sapiens), Q5S007 [G2019S] (Q5S007 whole entry G2019S, the tested form may be a part): as above
T1 sequence (Q5S007 whole entry, the tested form may be a part): as the sequence (Q5S007 whole entry G2019S, the tested form may be a part) above, with S2019G counted along it
Chain of Leucine-rich repeat serine/threonine-protein kinase 2 (Mus musculus) (Q5S006 whole entry): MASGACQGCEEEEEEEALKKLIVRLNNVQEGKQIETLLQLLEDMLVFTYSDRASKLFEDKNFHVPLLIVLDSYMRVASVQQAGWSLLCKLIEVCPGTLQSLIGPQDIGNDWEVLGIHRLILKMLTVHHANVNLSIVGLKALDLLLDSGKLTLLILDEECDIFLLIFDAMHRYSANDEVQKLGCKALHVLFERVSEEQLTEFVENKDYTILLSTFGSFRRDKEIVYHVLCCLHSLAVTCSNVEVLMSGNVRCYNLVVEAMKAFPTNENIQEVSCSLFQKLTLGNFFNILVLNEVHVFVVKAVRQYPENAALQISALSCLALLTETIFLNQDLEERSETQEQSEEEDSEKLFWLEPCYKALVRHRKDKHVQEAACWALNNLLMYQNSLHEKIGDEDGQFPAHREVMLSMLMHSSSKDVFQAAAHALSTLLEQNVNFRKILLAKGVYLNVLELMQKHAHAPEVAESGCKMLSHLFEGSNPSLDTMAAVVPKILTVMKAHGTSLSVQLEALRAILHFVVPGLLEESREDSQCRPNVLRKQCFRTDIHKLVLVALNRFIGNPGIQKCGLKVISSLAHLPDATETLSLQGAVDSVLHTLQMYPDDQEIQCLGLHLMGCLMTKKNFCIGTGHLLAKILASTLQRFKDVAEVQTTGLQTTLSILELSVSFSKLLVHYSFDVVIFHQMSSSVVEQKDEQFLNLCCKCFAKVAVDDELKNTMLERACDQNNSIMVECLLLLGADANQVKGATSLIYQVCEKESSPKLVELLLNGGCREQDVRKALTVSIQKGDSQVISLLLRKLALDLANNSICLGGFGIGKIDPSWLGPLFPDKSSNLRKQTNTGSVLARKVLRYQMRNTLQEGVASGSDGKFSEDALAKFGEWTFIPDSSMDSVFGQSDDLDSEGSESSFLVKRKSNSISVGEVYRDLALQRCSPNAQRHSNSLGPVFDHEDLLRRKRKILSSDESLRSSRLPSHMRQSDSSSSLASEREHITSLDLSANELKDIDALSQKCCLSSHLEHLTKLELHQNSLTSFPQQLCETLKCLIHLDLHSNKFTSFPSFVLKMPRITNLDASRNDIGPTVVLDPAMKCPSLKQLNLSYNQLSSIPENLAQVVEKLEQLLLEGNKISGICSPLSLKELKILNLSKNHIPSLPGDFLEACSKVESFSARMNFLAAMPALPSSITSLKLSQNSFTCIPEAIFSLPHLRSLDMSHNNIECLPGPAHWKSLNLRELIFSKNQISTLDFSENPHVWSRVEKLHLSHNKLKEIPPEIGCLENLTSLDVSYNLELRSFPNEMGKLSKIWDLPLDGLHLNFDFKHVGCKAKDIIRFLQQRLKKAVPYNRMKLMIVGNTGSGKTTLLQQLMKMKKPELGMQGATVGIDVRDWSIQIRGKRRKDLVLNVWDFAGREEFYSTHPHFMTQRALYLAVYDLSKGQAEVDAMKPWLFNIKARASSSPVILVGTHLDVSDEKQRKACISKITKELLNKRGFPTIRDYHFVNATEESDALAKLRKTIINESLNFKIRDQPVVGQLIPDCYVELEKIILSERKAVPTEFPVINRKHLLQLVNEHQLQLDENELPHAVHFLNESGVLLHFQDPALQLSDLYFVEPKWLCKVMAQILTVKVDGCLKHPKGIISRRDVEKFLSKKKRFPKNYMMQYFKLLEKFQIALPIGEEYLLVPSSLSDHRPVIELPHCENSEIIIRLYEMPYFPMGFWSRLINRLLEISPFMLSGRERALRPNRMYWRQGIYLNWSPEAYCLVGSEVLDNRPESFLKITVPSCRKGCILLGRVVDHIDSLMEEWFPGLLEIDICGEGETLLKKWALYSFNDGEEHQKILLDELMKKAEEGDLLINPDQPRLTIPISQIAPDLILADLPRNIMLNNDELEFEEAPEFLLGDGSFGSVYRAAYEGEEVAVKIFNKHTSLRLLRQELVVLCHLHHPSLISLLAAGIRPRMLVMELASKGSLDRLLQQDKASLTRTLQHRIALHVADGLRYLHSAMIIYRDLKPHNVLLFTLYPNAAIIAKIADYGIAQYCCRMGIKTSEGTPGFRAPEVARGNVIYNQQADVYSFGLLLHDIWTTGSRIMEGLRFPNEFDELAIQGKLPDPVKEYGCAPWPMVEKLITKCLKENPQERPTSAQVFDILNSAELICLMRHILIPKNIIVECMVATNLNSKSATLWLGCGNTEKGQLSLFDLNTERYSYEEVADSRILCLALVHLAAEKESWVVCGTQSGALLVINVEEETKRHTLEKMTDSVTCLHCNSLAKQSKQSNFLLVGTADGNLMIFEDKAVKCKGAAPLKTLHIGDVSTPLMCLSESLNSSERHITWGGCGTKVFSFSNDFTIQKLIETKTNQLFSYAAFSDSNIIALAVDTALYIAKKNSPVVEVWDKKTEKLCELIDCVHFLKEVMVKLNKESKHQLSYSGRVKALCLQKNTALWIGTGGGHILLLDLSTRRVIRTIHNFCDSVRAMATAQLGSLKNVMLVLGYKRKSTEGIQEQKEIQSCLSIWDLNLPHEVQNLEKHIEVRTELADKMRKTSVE

Work on CS(=O)(=O)c1ccc2nc(NC(=O)c3ccc(N4CCOCC4)cc3)sc2c1 yielded an inhibition [1] of 77%.
For O=C(Nc1nc2c(Cl)cccc2s1)c1ccc(N2CCOCC2)cc1, the inhibition [1] was 32%.
In the case of O=C(Nc1nc2ccccc2s1)c1ccc(N2CCOCC2)cc1, the inhibition [2] is reported as “inactive”, the “fold change (FC)” value [3] is reported as 1.8 - 2.4 and the inhibition [4] is reported as 85%. The fold change (FC) [5] was 3.25, the inhibition [6] was “Active” and the Activity (Mus musculus [7]) was “Active”. The inhibition [8] was “Dose-dependent effect”, the inhibition [9] was “Active” and the inhibition [1] was 75%. The Activity (Mus musculus [10]) was “Active”, the IC50 [11] was 0.37 µM and the fold change (FC) [12] was 2.2. The inhibition [13] was under 35%, the inhibition [14] was “Active” and the inhibition [15] was “Active”.
Work on CCCOc1ccc2nc(NC(=O)c3ccc(N4CCOCC4)cc3)sc2c1 yielded an inhibition [1] of 13%.
With O=C(Nc1nc2ccc(F)cc2s1)c1ccccc1 the inhibition [2] was “inactive”, the “fold change (FC)” value [3] was 1.8 - 2.4 and the inhibition [4] was 79%. For the same compound, the IC50 [16] was 0.52 µM, the fold change (FC) [5] was 1.43 and the inhibition [6] was “Active”. For the same compound, the Activity (Mus musculus [7]) was “Active”, the inhibition [8] was “Dose-dependent effect” and the inhibition [1] was 81%. For the same compound, the Papp at 2.5 h [17] was 15 ×10⁻⁶ cm/s, the Activity (Mus musculus [10]) was “Active” and the IC50 [11] was 0.52 µM. For the same compound, the fold change (FC) [12] was 2.29.
In the case of O=C(Nc1nc2ccc(F)cc2s1)c1ccc(N2CCOCC2)cc1, the inhibition [2] is reported as “inactive”, the “fold change (FC)” value [3] is reported as 1.8 - 2.4 and the inhibition [4] is reported as 55%. The IC50 [16] was 0.17 µM, the fold change (FC) [5] was 1.58 and the inhibition [6] was “Active”. The Activity (Mus musculus [7]) was “Active”, the inhibition [8] was “Dose-dependent effect” and the inhibition [1] was 66%. For the same compound, the Activity (Mus musculus [10]) was “Active”, the IC50 [11] was 0.18 µM and the fold change (FC) [12] was 2.
With Cc1cnc(-c2cnc(NCCNc3ccc(C#N)cn3)nc2-c2ccc(Cl)cc2Cl)[nH]1 the inhibition [8] was “Dose-dependent effect”.
With COc1ccc2nc(NC(=O)c3ccc(N4CCOCC4)cc3)sc2c1 the inhibition [4] was 93%, the inhibition [1] was 73% and the IC50 [11] was 0.44 µM.
For O=C(Nc1nc2ccc(F)cc2s1)c1ccc(Cl)cc1, the inhibition [4] was 67%, the IC50 [16] was 4.46 µM and the inhibition [1] was 68%. The IC50 [11] was 5.64 µM.
With COc1ccc2cc(C(=O)Nc3nc4ccc(F)cc4s3)ccc2c1 the inhibition [1] was 16%.
With CCOC(=O)c1ccc2nc(NC(=O)c3ccc(N4CCOCC4)cc3)sc2c1 the inhibition [1] was 22%.
Compound O=C(CCCC(=O)c1ccccc1)Nc1nc2ccc(F)cc2s1 has an inhibition [1] of 11%.
With CC(C)c1ccc2nc(NC(=O)c3ccc(N4CCOCC4)cc3)sc2c1 the inhibition [4] was 70%, the IC50 [16] was 3.49 µM and the fold change (FC) [5] was 1.19. For the same compound, the inhibition [1] was 48%, the Papp at 2.5 h [17] was 4.3 ×10⁻⁶ cm/s and the IC50 [11] was 1.12 µM. It also gave a fold change (FC) [12] of 1.22.
In the case of Cc1cc(-c2ccc3nc(Nc4ccccc4)nn3c2)cc(C)c1O, the IC50 [16] is reported as 0.02 µM and the IC50 [11] is reported as 0.02 µM.
In the case of N#Cc1cccc(-c2c[nH]c3ncnc(N4CCOCC4)c23)c1, the “fold change (FC)” value [3] is reported as 1.8 - 2.4, the Activity (Mus musculus [7]) is reported as “Active” and the Activity (Mus musculus [10]) is reported as “Active”.
For Cc1ccc2nc(NC(=O)c3ccc(N4CCOCC4)cc3)sc2c1, the inhibition [4] was 71%, the IC50 [16] was 0.48 µM and the fold change (FC) [5] was 1.76. The inhibition [1] was 61% and the fold change (FC) [12] was 1.79.
Work on O=C(Nc1nc2ccc(C(F)(F)F)cc2s1)c1ccc(N2CCOCC2)cc1 yielded an inhibition [4] of 69%, an IC50 [16] of 2.27 µM and an inhibition [1] of 51%. For the same compound, the IC50 [11] was 0.28 µM.
For Cc1cccc2sc(NC(=O)c3ccc(N4CCOCC4)cc3)nc12, the inhibition [1] was 18%.
CCOc1ccc2nc(NC(=O)c3ccc(N4CCOCC4)cc3)sc2c1 showed an inhibition [4] of 85%, an IC50 [16] of 0.3 µM and an inhibition [1] of 80%.
O=C(Nc1nc2ccc(Cl)cc2s1)c1ccc(N2CCOCC2)cc1 gave an inhibition [4] of 50%, an IC50 [16] of 0.37 µM and an inhibition [1] of 60%.
With O=C(Nc1nc2ccc(Br)cc2s1)c1ccc(N2CCOCC2)cc1 the inhibition [2] was “inactive”, the “fold change (FC)” value [3] was 1.8 - 2.4 and the inhibition [4] was 70%. The IC50 [16] was 0.51 µM, the fold change (FC) [5] was 1.25 and the inhibition [6] was “Active”. The Activity (Mus musculus [7]) was “Active”, the inhibition [8] was “Dose-dependent effect” and the inhibition [9] was “Active”. For the same compound, the inhibition [1] was 75%, the Papp at 2.5 h [17] was 4.2 ×10⁻⁶ cm/s and the Activity (Mus musculus [10]) was “Active”. The IC50 [11] was 0.26 µM, the fold change (FC) [12] was 2 and the inhibition [14] was “Active”. The inhibition [15] was “Active”.
